# Molecular target: PRMT5 (Homo sapiens, UniProt O14744)
# Assay: Plasma SDMA pharmacodynamics by LC/MS
# Format: in vivo
# Method in brief: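 Plasma SDMA, a catabolic product of PRMT5 activity, was measured by LC/MS during oral test-compound dosing. Part 1 samples: pre-dose, 2 and 6 h on C1D1; 12 h C1D1 or pre-dose C1D2; pre-dose C1D8; pre-dose, 2 and 6 h on C1D15; pre-dose C1D22, C2D1 and C3D1. Part 2 samples: pre-dose C1D1, C1D8, C1D15, C1D22, C2D1, C3D1 and end of treatment.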
# PRMT5, sequence (O14744 whole entry): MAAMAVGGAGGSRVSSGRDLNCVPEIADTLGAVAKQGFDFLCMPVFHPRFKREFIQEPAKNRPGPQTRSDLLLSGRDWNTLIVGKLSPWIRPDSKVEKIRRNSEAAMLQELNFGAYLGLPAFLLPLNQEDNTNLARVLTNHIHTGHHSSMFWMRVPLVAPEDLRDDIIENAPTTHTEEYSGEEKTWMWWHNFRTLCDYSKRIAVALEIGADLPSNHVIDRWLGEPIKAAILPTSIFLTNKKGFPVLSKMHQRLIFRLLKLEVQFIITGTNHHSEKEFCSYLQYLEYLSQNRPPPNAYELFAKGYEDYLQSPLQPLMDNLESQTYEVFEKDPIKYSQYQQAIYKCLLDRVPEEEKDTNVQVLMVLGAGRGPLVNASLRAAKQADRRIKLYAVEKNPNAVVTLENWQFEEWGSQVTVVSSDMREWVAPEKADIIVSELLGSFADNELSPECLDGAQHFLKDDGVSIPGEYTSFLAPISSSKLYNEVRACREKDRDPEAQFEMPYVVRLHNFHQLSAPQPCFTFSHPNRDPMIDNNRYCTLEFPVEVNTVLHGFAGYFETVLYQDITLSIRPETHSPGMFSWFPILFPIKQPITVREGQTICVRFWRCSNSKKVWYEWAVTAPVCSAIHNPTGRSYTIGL
# PRMT5, sequence (Q9BQA1 whole entry partner): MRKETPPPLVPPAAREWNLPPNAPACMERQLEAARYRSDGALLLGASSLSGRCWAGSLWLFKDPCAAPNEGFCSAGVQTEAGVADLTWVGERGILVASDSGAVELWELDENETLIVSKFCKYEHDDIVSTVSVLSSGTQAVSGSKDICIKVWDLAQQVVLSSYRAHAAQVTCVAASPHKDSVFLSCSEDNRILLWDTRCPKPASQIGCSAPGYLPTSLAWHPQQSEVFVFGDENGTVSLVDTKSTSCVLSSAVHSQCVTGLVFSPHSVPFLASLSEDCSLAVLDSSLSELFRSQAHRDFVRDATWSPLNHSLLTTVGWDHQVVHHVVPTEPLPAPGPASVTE
smiles,measurement,setting,value
Cc1ncnc2c1ccn2[C@@H]1C[C@H](Oc2cc(C(F)F)c(F)c3c2CNCC3)[C@@H](O)[C@H]1O [PF-06939999],Plasma SDMA inhibition,"14-28 days post-dose, 0.5 mg q.d. or b.i.d.",~60%
same,Plasma SDMA inhibition,"RP2D, 6 mg q.d.",around 80%
